In brackets after ≈: the same amount, converted by molar mass.
Assays:
[1] = system: Pseudomonas aeruginosa; assay: Ratio of levofloxacin MIC to compound MIC for Pseudomonas aeruginosa ATCC 27853; assay type: functional
[2] = Cytotoxicity against african green monkey Vero cells after 72 hrs by MTT assay; assay type: cell-based; conditions: chlorocebus sabaeus
Procedure, shortened: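 Vero cells were kept in Minimum Essential Medium with Earle's salts plus 10% fetal bovine serum at 37 °C under 5% CO₂. Cells were seeded at 1 × 10⁴ per well and allowed to recover 24 h. Medium was then replaced with assay medium containing compound or no drug, and cells were exposed for 72 h. CC₅₀ is the 50% cellular cytotoxic concentration.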

[3] = system: Staphylococcus aureus; assay: Antibacterial activity against Staphylococcus aureus ATCC 25923 after 18 to 24 hrs by NCCLS M100-S11 two fold serial dilution method; assay type: functional; conditions: ATCC25923
[4] = system: Staphylococcus aureus; assay: Antibacterial activity against methicillin-resistant Staphylococcus aureus 08-1 after 18 to 24 hrs by NCCLS M100-S11 two fold serial dilution method; assay type: functional
Procedure, shortened: (§1)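 Two-fold serial dilution in agar medium. MIC read as the lowest concentration giving complete inhibition of bacterial growth after incubation at 35 °C for 18–24 h.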

[5] = system: Staphylococcus aureus; assay: Antibacterial activity against methicillin-sensitive Staphylococcus aureus 08-1 after 18 to 24 hrs by NCCLS M100-S11 two fold serial dilution method; assay type: functional
[6] = system: Staphylococcus epidermidis; assay: Antibacterial activity against methicillin-resistant Staphylococcus epidermidis 09-4 after 18 to 24 hrs by NCCLS M100-S11 two fold serial dilution method; assay type: functional; procedure, shortened: as §1
[7] = system: Staphylococcus epidermidis; assay: Antibacterial activity against methicillin-sensitive Staphylococcus epidermidis 09-3 after 18 to 24 hrs by NCCLS M100-S11 two fold serial dilution method; assay type: functional; procedure, shortened: as §1
[8] = system: Staphylococcus epidermidis; assay: Antibacterial activity against methicillin-sensitive Staphylococcus epidermidis 09-6 after 18 to 24 hrs by NCCLS M100-S11 two fold serial dilution method; assay type: functional; procedure, shortened: as §1
[9] = system: Streptococcus pneumoniae; assay: Antibacterial activity against Streptococcus pneumoniae 08-2 after 18 to 24 hrs by NCCLS M100-S11 two fold serial dilution method; assay type: functional
[10] = system: Streptococcus pneumoniae; assay: Antibacterial activity against Streptococcus pneumoniae 08-4 after 18 to 24 hrs by NCCLS M100-S11 two fold serial dilution method; assay type: functional
[11] = system: Enterococcus faecium; assay: Antibacterial activity against Enterococcus faecium 08-2 after 18 to 24 hrs by NCCLS M100-S11 two fold serial dilution method; assay type: functional
[12] = system: Enterococcus faecium; assay: Antibacterial activity against Enterococcus faecium 08-7 after 18 to 24 hrs by NCCLS M100-S11 two fold serial dilution method; assay type: functional
[13] = system: Enterococcus faecalis; assay: Antibacterial activity against Enterococcus faecalis 08-10 after 18 to 24 hrs by NCCLS M100-S11 two fold serial dilution method; assay type: functional
[14] = system: Enterococcus faecalis; assay: Antibacterial activity against Enterococcus faecalis 08-12 after 18 to 24 hrs by NCCLS M100-S11 two fold serial dilution method; assay type: functional
[15] = system: Escherichia coli; assay: Antibacterial activity against Escherichia coli ATCC 25922 after 18 to 24 hrs by NCCLS M100-S11 two fold serial dilution method; assay type: functional; conditions: ATCC25922
[16] = system: Escherichia coli; assay: Antibacterial activity against Escherichia coli 08-21 after 18 to 24 hrs by NCCLS M100-S11 two fold serial dilution method; assay type: functional
[17] = system: Escherichia coli; assay: Antibacterial activity against Escherichia coli 08-22 after 18 to 24 hrs by NCCLS M100-S11 two fold serial dilution method; assay type: functional
[18] = system: Klebsiella pneumoniae; assay: Antibacterial activity against Klebsiella pneumoniae 09-22 after 18 to 24 hrs by NCCLS M100-S11 two fold serial dilution method; assay type: functional
[19] = system: Pseudomonas aeruginosa; assay: Antibacterial activity against Pseudomonas aeruginosa ATCC 27853 after 18 to 24 hrs by NCCLS M100-S11 two fold serial dilution method; assay type: functional
[20] = system: Pseudomonas aeruginosa; assay: Antibacterial activity against Pseudomonas aeruginosa 09-32 after 18 to 24 hrs by NCCLS M100-S11 two fold serial dilution method; assay type: functional
[21] = system: Pseudomonas aeruginosa; assay: Antibacterial activity against Pseudomonas aeruginosa 09-33 after 18 to 24 hrs by NCCLS M100-S11 two fold serial dilution method; assay type: functional
[22] = system: Pseudomonas aeruginosa; assay: Antibacterial activity against Pseudomonas aeruginosa 09-34 after 18 to 24 hrs by NCCLS M100-S11 two fold serial dilution method; assay type: functional
[23] = system: Pseudomonas aeruginosa; assay: Ratio of levofloxacin MIC to compound MIC for Pseudomonas aeruginosa 09-32; assay type: functional
[24] = system: Pseudomonas aeruginosa; assay: Ratio of levofloxacin MIC to compound MIC for Pseudomonas aeruginosa 09-33; assay type: functional
[25] = system: Pseudomonas aeruginosa; assay: Ratio of levofloxacin MIC to compound MIC for Pseudomonas aeruginosa 09-34; assay type: functional
[26] = system: Klebsiella pneumoniae; assay: Antibacterial activity against Klebsiella pneumoniae 09-23 after 18 to 24 hrs by NCCLS M100-S11 two fold serial dilution method; assay type: functional

Row | Compound | CC50 at 72 h [2] | MIC [3] | MIC [4] | MIC [5] | MIC [6] | MIC [7] | MIC [8] | MIC [9] | MIC [10] | MIC [11] | MIC [12] | MIC [13] | MIC [14] | MIC [15] | MIC [16] | MIC [17] | MIC [18] | MIC [19] | MIC [20] | MIC [21] | also measured
1 | COc1c(N2CCN(CC/C(C)=N/Nc3ccccc3)C(C)C2)c(F)cc2c(=O)c(C(=O)O)cn(C3CC3)c12 (centres undefined) | 62.5 µg/mL (≈ 117 µM) | 0.06 µg/mL (≈ 0.112 µM) | 0.25 µg/mL (≈ 0.467 µM) | 0.125 µg/mL (≈ 0.233 µM) | 0.06 µg/mL (≈ 0.112 µM) | 0.06 µg/mL (≈ 0.112 µM) | 0.25 µg/mL (≈ 0.467 µM) | 0.5 µg/mL (≈ 0.933 µM) | 0.25 µg/mL (≈ 0.467 µM) | 0.5 µg/mL (≈ 0.933 µM) | 0.5 µg/mL (≈ 0.933 µM) | 0.5 µg/mL (≈ 0.933 µM) | 1 µg/mL (≈ 1.87 µM) | 0.25 µg/mL (≈ 0.467 µM) | 1 µg/mL (≈ 1.87 µM) | 1 µg/mL (≈ 1.87 µM) | 0.5 µg/mL (≈ 0.933 µM) | 0.5 µg/mL (≈ 0.933 µM) | 0.5 µg/mL (≈ 0.933 µM) | 0.5 µg/mL (≈ 0.933 µM) | Ratio [1]: 2; MIC [22]: 0.25 µg/mL (≈ 0.467 µM); Ratio [23]: 2; Ratio [24]: 2; Ratio [25]: 2; MIC [26]: 1 µg/mL (≈ 1.87 µM)
2 | COc1c(N2CCN(CCC(C)=O)C(C)C2)c(F)cc2c(=O)c(C(=O)O)cn(C3CC3)c12 (centres undefined) | 9.84 µg/mL (≈ 22.1 µM) | 0.06 µg/mL (≈ 0.135 µM) | 0.5 µg/mL (≈ 1.12 µM) | 0.25 µg/mL (≈ 0.561 µM) | 0.25 µg/mL (≈ 0.561 µM) | 0.25 µg/mL (≈ 0.561 µM) | 0.25 µg/mL (≈ 0.561 µM) | 4 µg/mL (≈ 8.98 µM) | 0.25 µg/mL (≈ 0.561 µM) | 4 µg/mL (≈ 8.98 µM) | 4 µg/mL (≈ 8.98 µM) | 4 µg/mL (≈ 8.98 µM) | 4 µg/mL (≈ 8.98 µM) | 0.5 µg/mL (≈ 1.12 µM) | 4 µg/mL (≈ 8.98 µM) | 0.5 µg/mL (≈ 1.12 µM) | 0.5 µg/mL (≈ 1.12 µM) | 1 µg/mL (≈ 2.24 µM) | 0.25 µg/mL (≈ 0.561 µM) | 4 µg/mL (≈ 8.98 µM) | MIC [22]: 0.5 µg/mL (≈ 1.12 µM); MIC [26]: 0.5 µg/mL (≈ 1.12 µM)
3 | COc1c(N2CCN(C/C(C)=N/NC(=O)c3ccncc3)C(C)C2)c(F)cc2c(=O)c(C(=O)O)cn(C3CC3)c12 (centres undefined) | 250 µg/mL (≈ 454 µM) | 2 µg/mL (≈ 3.63 µM) | 32 µg/mL (≈ 58.1 µM) | 2 µg/mL (≈ 3.63 µM) | 2 µg/mL (≈ 3.63 µM) | 0.25 µg/mL (≈ 0.454 µM) | 0.25 µg/mL (≈ 0.454 µM) | 32 µg/mL (≈ 58.1 µM) | 4 µg/mL (≈ 7.26 µM) | 64 µg/mL (≈ 116 µM) | 64 µg/mL (≈ 116 µM) | 128 µg/mL (≈ 232 µM) | 128 µg/mL (≈ 232 µM) | 16 µg/mL (≈ 29.1 µM) | 128 µg/mL (≈ 232 µM) | 64 µg/mL (≈ 116 µM) | 16 µg/mL (≈ 29.1 µM) | 4 µg/mL (≈ 7.26 µM) | 4 µg/mL (≈ 7.26 µM) | 128 µg/mL (≈ 232 µM) | MIC [22]: 32 µg/mL (≈ 58.1 µM); MIC [26]: 32 µg/mL (≈ 58.1 µM)
4 | COc1c(N2CCN(C/C(C)=N/Nc3ccccc3)C(C)C2)c(F)cc2c(=O)c(C(=O)O)cn(C3CC3)c12 (centres undefined) | 11.1 µg/mL (≈ 21.2 µM) | 0.125 µg/mL (≈ 0.24 µM) | 0.125 µg/mL (≈ 0.24 µM) | 0.125 µg/mL (≈ 0.24 µM) | 0.25 µg/mL (≈ 0.479 µM) | 0.25 µg/mL (≈ 0.479 µM) | 0.25 µg/mL (≈ 0.479 µM) | 0.25 µg/mL (≈ 0.479 µM) | 0.25 µg/mL (≈ 0.479 µM) | 4 µg/mL (≈ 7.67 µM) | 4 µg/mL (≈ 7.67 µM) | 4 µg/mL (≈ 7.67 µM) | 4 µg/mL (≈ 7.67 µM) | 0.5 µg/mL (≈ 0.959 µM) | 4 µg/mL (≈ 7.67 µM) | 0.25 µg/mL (≈ 0.479 µM) | 0.25 µg/mL (≈ 0.479 µM) | 2 µg/mL (≈ 3.83 µM) | 0.25 µg/mL (≈ 0.479 µM) | 4 µg/mL (≈ 7.67 µM) | MIC [22]: 0.25 µg/mL (≈ 0.479 µM); MIC [26]: 0.125 µg/mL (≈ 0.24 µM)
5 | CCOC(=O)CN1CCN(c2c(F)cc3c(=O)c(C(=O)O)cn(C4CC4)c3c2OC)CC1C (centres undefined) | 1000 µg/mL (≈ 2170 µM) | 4 µg/mL (≈ 8.67 µM) | > 128 µg/mL | 4 µg/mL (≈ 8.67 µM) | 4 µg/mL (≈ 8.67 µM) | 4 µg/mL (≈ 8.67 µM) | 4 µg/mL (≈ 8.67 µM) | > 128 µg/mL | 4 µg/mL (≈ 8.67 µM) | > 128 µg/mL | > 128 µg/mL | > 128 µg/mL | > 128 µg/mL | 128 µg/mL (≈ 277 µM) | > 128 µg/mL | > 128 µg/mL | > 128 µg/mL | 128 µg/mL (≈ 277 µM) | > 128 µg/mL | > 128 µg/mL | MIC [22]: > 128 µg/mL; MIC [26]: > 128 µg/mL
